Results gathered from unrelated publications.
Lines come from different studies, so protocols differ.
BCHE: Cholinesterase (BCHE, Equus caballus, UniProt P81908)
C3AR1: C3a anaphylatoxin chemotactic receptor (C3AR1, Homo sapiens, UniProt Q16581)

SMILES	target	read-out	action	technique	measurement	result
COc1cc2c(cc1OC)CN(CCc1ccc(NC(=O)c3cccc4c(=O)c5cccc(OC)c5[nH]c34)cc1)CC2	D(1A) dopamine receptor (DRD1, Homo sapiens, UniProt P21728)	cell-free assay			Ki	> 10 µM
CC(C)(C)OC(=O)NC1CCCN(C(=O)/C=C/c2ccc(Cl)cc2)C1 (stereo not shown)	BCHE	enzyme activity	inhibitor	Ellman	IC50	> 50 µM
O=C(N1CCC2(CC1)C[C@@H](CN1CCCCS1(=O)=O)CCO2)C1(c2ccccc2)CCCC1	DHX58 (Homo sapiens, UniProt Q96C10)	ATPase activity	inhibitor		IC50	> 50 µM
CCOc1ccc(/C=C/C(=O)N2CCCC(NC(=O)OC(C)(C)C)C2)cc1OC (stereo not shown)	BCHE	enzyme activity	inhibitor	Ellman	IC50	13.5 µM
O=C(O)C(/C=C/c1ccc(Cl)cc1)=N\Nc1nc(-c2ccccc2)cs1	BCHE	enzyme activity	inhibitor		IC50	2.03 µM
CCN(C)C(=O)Oc1ccc(/C=C/C(=O)NC2CCN(Cc3ccccc3)CC2)cc1	BCHE	enzyme activity	inhibitor	Ellman	IC50	16.3 µM
CC(C)C[C@H](NC(=O)[C@@H](N)[C@@H](C)O)C(=O)N[C@@H](CCC(N)=O)C(=O)N1CCC[C@H]1C(=O)N1CCC[C@H]1C(=O)N[C@@H](C)C(=O)N[C@@H](CO)C(=O)N[C@@H](CO)C(=O)N[C@@H](CCCNC(=N)N)C(=O)N[C@H](CCCNC(=N)N)C(=O)N[C@@H](CCCNC(=N)N)C(=O)N[C@@H](Cc1c[nH]cn1)C(=O)N[C@@H](Cc1ccccc1)C(=O)N[C@@H](Cc1c[nH]cn1)C(=O)N[C@@H](Cc1c[nH]cn1)C(=O)N[C@@H](C)C(=O)N[C@@H](CC(C)C)C(=O)N1CCC[C@H]1C(=O)N1CCC[C@H]1C(=O)NCC(=O)N[C@@H](CCCNC(=N)N)C(=O)O	C3AR1	β-arrestin recruitment	agonist		EC50	0.097 µM
COc1cc(CCC(=O)N2CCC(Cc3ccccc3)CC2)ccc1OC(=O)N(C)C	BCHE	enzyme activity	inhibitor	Ellman	IC50	1.3 µM
COc1ccc(-c2csc(N/N=C(/C=C/c3c(Cl)cccc3Cl)C(=O)O)n2)cc1	BCHE	enzyme activity	inhibitor		IC50	5.01 µM
CC(C)C[C@H](NC(=O)[C@@H](N)[C@@H](C)O)C(=O)N[C@@H](CCC(N)=O)C(=O)N1CCC[C@H]1C(=O)N1CCC[C@H]1C(=O)N[C@@H](C)C(=O)N[C@@H](CO)C(=O)N[C@@H](CO)C(=O)N[C@@H](CCCNC(=N)N)C(=O)N[C@H](CCCNC(=N)N)C(=O)N[C@@H](CCCNC(=N)N)C(=O)N[C@@H](Cc1c[nH]cn1)C(=O)N[C@@H](Cc1ccccc1)C(=O)N[C@@H](Cc1c[nH]cn1)C(=O)N[C@@H](Cc1c[nH]cn1)C(=O)N[C@@H](C)C(=O)N[C@@H](CC(C)C)C(=O)N1CCC[C@H]1C(=O)N1CCC[C@H]1C(=O)N[C@@H](C)C(=O)N[C@@H](CCCCNC(=N)N)C(=O)O	C3AR1	G protein activation	agonist	BRET	EC50	0.259 µM
